APP 5'UTR act: activates APP 5'UTR luciferase reporter; hit rate 1% among 190,000; SH-SY5Y APP 5'UTR luciferase reporter, luminescence; zero percent = DMSO vehicle wells; activation, % at 2 µM; AID 1276;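 active = activation above a set limit, based on mean plus 3 SD of controls, cut at about 140% in these data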
NF-kB neuron act: NF-kB expression increase, human neuronal cells | NF-kB reporter expression; hits give high values | fold change at 12.5 µM | hit rate 1.6% among 190,000 | AID 1239; in the data active = fold change above about 3.3
STAT3 activator: increases IL-6 driven STAT3 reporter signal; U3A cells, IL-6 STAT3-luciferase reporter, luminescence; 100% = signal with IL-6 EC80 alone; activation (% of control), % at 5.6 µM; hit rate 0.91% among 190,000; AID 871;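 active = activation above the screen-wide mean of compound activation plus 3 SD, cut at about 130% in these data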;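 note: 0% = background luminescence of wells with medium and substrate only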
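System – human U3A cells carrying STAT3-luciferase construct · Probe or stimulus – Interleukin-6, 33 ng/mL · Schedule – compound 1 h, then IL-6 6 h at 37 °C · Signal – luminescence from STAT3-driven luciferase reporter · Evaluation – percent of IL-6-only median luminescence · Benchmarks – IL-6-only high control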
STAT3 blocker: STAT3 signaling inhibition; U3A cells, IL-6 STAT3-luciferase reporter, luminescence; host cell line lacks STAT1; inhibition, % at 5.5 µM; hit rate 0.89% among 190,000; AID 862;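 active = inhibition above the mean inhibition across all screened compounds plus 3 SD, cut at about 44% in these data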;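 note: 0% = DMSO only wells and 100% = 100 µM nifuroxazide control wells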
STAT1 inh: inhibitors of IFN-gamma induced STAT1 signaling. NIH 3T3 STAT1-luciferase reporter, luminescence. inhibition, % at 5.5 µM. hit rate 0.35% among 200,000. AID 920;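 active = inhibition above a set limit, the mean inhibition across all tested compounds plus 3 SD, cut at about 34% in these data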;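 note: 0% = IFN-gamma with DMSO and 100% = IFN-gamma with 300 µM nifuroxazide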
STAT1 activator: increases IFN-gamma driven STAT1 reporter signal; NIH 3T3 STAT1-luciferase reporter, luminescence; 100% = IFN-gamma alone, no compound; activation (% of control), % at 5.5 µM; hit rate 2.6% among 200,000; AID 932;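 active = activation above the screen-wide mean activation plus 3 SD, cut at about 130% in these data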;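 note: raw ratio to IFN-gamma control signal so 100% means no change and 0% no light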
The depositor's hits bear a star; / = no result shown. Shown are actives, neighbours in structure and some others; about 5.1% of the full set was active somewhere.

SMILES | APP 5'UTR act | NF-kB neuron act | STAT3 activator | STAT3 blocker | STAT1 inh | STAT1 activator
COc1ccc(/C=N/Nc2nccnc2Cl)cc1 | 164.5* | 3.18 | 68.9 | 37.1 | -3.7 | 103.4
COc1ccccc1-n1cnc2cc(NCc3cccs3)ccc21 | -93.1 | 3.34* | 116.3 | -18.2 | -13.9 | 112.9
Cc1nn(C)c(C(=O)N/N=C/c2cc3c(cc2Br)OCO3)c1Br | -1.9 | 1.13 | 99.7 | 0.6 | 1.3 | 98.8
O=C(/C=C/c1cccc([N+](=O)[O-])c1)Nc1cccc(NC(=O)c2cccs2)c1 | -13.5 | 0.56 | 96.5 | 6.7 | -2.1 | 101.8
Cc1nnc2n(c1=O)C(CS(=O)(=O)c1ccc3ccccc3c1)CS2 (stereo unspecified) | 0.4 | 1.12 | 103.0 | -1.6 | 16.8 | 83.1
COc1ccccc1Nc1ncc(-c2cccs2)s1 | 8.6 | 5.13* | 156.5* | -61.0 | -39.9 | 136.3*
COc1ccc(/C=C(\NC(=O)c2ccc(C)cc2)C(=O)Nc2c(C)n(C)n(-c3ccccc3)c2=O)cc1 | -6.9 | 1.32 | 103.9 | 0.5 | 6.1 | 95.8
COc1ccccc1CN1C(=O)c2ccccc2C1C(=O)NC1CCC(C)CC1 (stereo unspecified) | 13.1 | 1.13 | 100.7 | 0.4 | 9.3 | 90.0
COc1ccc(/C=C/C(=O)c2c(O)cc(C)oc2=O)c(OC)c1 | 53.2 | 4.09* | 122.7 | -28.1 | -41.9 | 138.2*
O=[N+]([O-])c1cccc2ccc(/C=C/c3ccc(F)cc3)nc12 | 39.2 | 1.74 | 134.7* | -37.6 | -37.3 | 133.3*
COc1ccccc1NC(=O)c1csc2c1CCCC2 | 16.1 | 1.27 | 91.1 | 11.5 | 0.3 | 99.7
Cc1ccsc1/C=N/Nc1ncnc2nc[nH]c12 | 38.8 | 1.99 | 91.3 | 11.6 | -43.0 | 138.2*
Cc1nn(-c2nc3ccccc3[nH]2)c(N)c1-c1ccc(Cl)cc1 | 106.3 | 1.85 | 108.5 | -9.4 | -15.5 | 113.9
O=C(CCN1C(=O)c2cccc3cccc(c23)C1=O)N1CCOCC1 | 32.7 | 1.96 | 87.0 | 19.1 | -33.0 | 129.3*
c1ccc(-c2c3ccccc3nc3[nH]c4ccccc4c23)cc1 | 0.6 | 0.94 | 103.3 | -6.8 | 5.4 | 95.1
Cc1ccc(N2C(=O)C(NC(=O)c3ccccc3)(C(F)(F)F)C3=C2CC(C)(C)CC3=O)cc1 (stereo unspecified) | -11.4 | 13.8* | 108.1 | -12.5 | 1.2 | 99.0
COc1ccccc1-c1nc(NC(C)=O)n[nH]1 | 0.4 | 1.06 | 159.1* | -65.4 | 12.2 | 88.9
O=c1c(C=NCc2cccnc2)c(C(F)(F)F)[nH]n1-c1nc2ccccc2s1 | 95.0 | 1.48 | 54.4 | 55.6* | 37.6* | 64.4
CNc1nc(-c2ccccn2)nnc1-c1ccccc1 | -11.2 | 13.2* | 101.5 | 2.8 | -2.1 | 101.9
CCn1c(COc2ccc(=O)n(-c3ccccc3)n2)nnc1SC | 12.0 | 1.16 | 95.0 | 10.4 | 1.7 | 98.3
CC1=NC(C(F)(F)F)(C(F)(F)F)C2=C(CC(C)(C)CC2=O)N1Cc1ccco1 | 21.2 | 0.99 | 98.9 | -0.3 | 2.4 | 97.8
COC(=O)CCC(=O)c1oc2ccc(OC)cc2c1N | -64.1 | 1.75 | 76.8 | 33.2 | -11.9 | 110.9
O=S(=O)(Cc1nc2ccccc2s1)c1ccccc1 | 73.2 | 2.18 | 115.3 | -12.4 | -41.9 | 138.1*
CCOCCNC(=O)c1ccc2c3c(cccc13)CC2 | -9.3 | 1.26 | 99.9 | -2.9 | 3.1 | 97.1
Cc1noc(NS(=O)(=O)c2ccc(N/C=C\C(=O)c3ccc4c(c3)OCO4)cc2)c1C | 21.7 | 1.32 | 108.6 | -7.2 | -20.5 | 118.4
SMILES | APP 5'UTR act | NF-kB neuron act | STAT3 activator | STAT3 blocker | STAT1 inh | STAT1 activator
Cc1ccccc1C(=O)O/N=C(\N)c1cccc([N+](=O)[O-])c1 | 88.6 | 3.21 | 128.2 | -20.6 | -43.4 | 139.1*
Oc1c(C=NCc2ccccc2)sc2ccccc12 | 11.4 | 3.49* | 103.3 | -1.5 | -48.3 | 142.9*
N=C1SCC(=O)N1c1nc(-c2ccccc2)cs1 | -7.3 | 1.59 | 98.5 | 8.6 | -55.0 | 149.6*
CCOc1cc(C(=O)NCCOC)ccc1OC | 16.3 | 1 | 107.7 | -5.3 | 5.2 | 93.7
C/C(=C\C(=O)c1ccc(C)cc1)Nc1cccc(O)c1 | 157.2* | 1.4 | 80.1 | 24.0 | -1.1 | 101.0
CCCn1nnc(NC(=O)c2ccc(Cl)cc2Cl)n1 | 57.7 | 1.97 | 118.7 | -16.6 | -33.4 | 130.9*
CN1CCN(/N=C/c2ccc(Br)cc2)CC1 | 28.2 | 2.03 | 99.9 | 2.6 | -31.9 | 128.9*
Cc1ccc2c(Cl)c(C(=O)Nc3cc(C)on3)sc2c1 | 47.8 | 2.91 | 100.4 | 1.0 | -34.6 | 131.9*
CSc1nc(Cc2ccccc2)cc(=O)[nH]1 | 4.7 | 1.13 | 102.3 | 6.7 | -4.3 | 104.1
CC(C)CC(COCc1ccc(Cl)cc1)N1CCN(C(=O)c2cccc(C(F)(F)F)c2)CCC1=O (stereo unspecified) | 13.3 | 1.15 | 99.5 | -2.2 | 5.3 | 95.1
COc1ccccc1-c1cc(C(F)(F)F)nc(S(=O)(=O)CCCC(=O)Nc2cc(C)on2)n1 | -0.2 | 1.75 | 99.4 | 4.9 | 35.0* | 67.5
CC(C)(c1ccccc1)c1ccc(OCC(O)CNC2CCN(Cc3ccccc3)CC2)cc1 (stereo unspecified) | -6.0 | 2.35 | 99.7 | 1.0 | 0.3 | 100.3
O=C1N/C(=C/c2ccc(N3CCOCC3)o2)C(=O)N1c1ccccc1 | -54.0 | 6.25* | 89.7 | 14.8 | -0.5 | 100.4
O=C(c1ccccc1[N+](=O)[O-])n1cnc2ccccc21 | 14.6 | 0.9 | 91.2 | 12.4 | -2.4 | 102.8
O=C1CCC(=O)N1CC(=O)N(c1ccccc1)c1ccccc1 | -13.0 | 1.72 | 98.7 | 3.8 | 7.1 | 91.9
COc1cc2c(cc1NC(=O)c1cccc(S(=O)(=O)N(C)C)c1)oc1ccccc12 | 19.9 | 1.45 | 96.4 | 5.6 | -37.6 | 134.4*
C/C(CC1CC2=C(CC1(C)C)C(C)(C)CCC2)=N\NC(N)=S (stereo unspecified) | 13.0 | 2.16 | 95.8 | 10.6 | 0.5 | 99.5
COc1ccc(OC)c(C2=NOC(C(=O)NCc3cccs3)C2)c1 (stereo unspecified) | -9.3 | 1.15 | 104.3 | -4.7 | 4.1 | 96.8
COc1ccc(NC(=O)c2cccc(F)c2)cc1Cl | 29.7 | 2.4 | 96.8 | 11.0 | -32.0 | 129.5*
CC(=O)Nc1nc2ccc(C(=O)NC3CCCCC3)cc2s1 | -2.8 | 1.3 | 96.1 | 6.7 | 2.0 | 98.2
Cn1ncc(Br)c1C(=O)Nc1ccc(Br)cn1 | 3.7 | 1.34 | 92.6 | 6.9 | -0.4 | 102.6
C=CCOc1ccc(/C=N/Nc2ccccn2)cc1OC | 91.1 | 2.55 | 88.3 | 22.4 | -44.1 | 138.4*
Cc1csc(NC(=O)Nc2cccc(Cl)c2)n1 | 118.8 | 4.6* | 107.6 | -5.2 | -36.9 | 134.1*

Screening data (PubChem BioAssay)
